Data taken from ChEMBL document CHEMBL4177769, “Highly Selective and Potent Ectonucleotide Pyrophosphatase-1 (NPP1) Inhibitors Based on Uridine 5'-Pα,α-Dithiophosphate Analogues” (J Med Chem, 2018).

How the values were obtained:
[1] = target: T1, Ectonucleoside triphosphate diphosphohydrolase 1 (Homo sapiens) (UniProt P49961); assay: Activation of human NTPDase1 using ATP as substrate preincubated for 3 mins followed by substrate addition measured after 10 mins by malachite green reagent-based assay relative to control
T1 sequence (whole entry): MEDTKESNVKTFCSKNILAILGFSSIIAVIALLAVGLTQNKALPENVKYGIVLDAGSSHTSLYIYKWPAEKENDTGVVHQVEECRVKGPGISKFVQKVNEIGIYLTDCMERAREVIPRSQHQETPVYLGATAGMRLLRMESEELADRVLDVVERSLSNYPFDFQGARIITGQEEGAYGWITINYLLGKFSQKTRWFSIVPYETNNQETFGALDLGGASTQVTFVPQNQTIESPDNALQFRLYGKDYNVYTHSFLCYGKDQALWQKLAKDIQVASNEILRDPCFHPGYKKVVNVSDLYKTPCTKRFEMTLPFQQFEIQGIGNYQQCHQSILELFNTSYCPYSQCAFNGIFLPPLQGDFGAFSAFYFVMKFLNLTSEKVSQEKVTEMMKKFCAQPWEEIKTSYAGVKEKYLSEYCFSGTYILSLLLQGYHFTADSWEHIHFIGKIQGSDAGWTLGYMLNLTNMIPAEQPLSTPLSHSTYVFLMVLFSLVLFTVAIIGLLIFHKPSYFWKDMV
Outline: (§1)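 Compound at 100 μM, 3 min preincubation, 100 μM ATP, 10 min. Stopped with malachite green; Pi read at 630 nm. Blank with enzyme added after stop subtracted. Activity with ATP alone taken as 100%.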

[2] = target: T2, Ectonucleoside triphosphate diphosphohydrolase 8 (Homo sapiens) (UniProt Q5MY95); assay: Activation of human NTPDase8 using ATP as substrate preincubated for 3 mins followed by substrate addition measured after 10 mins by malachite green reagent-based assay relative to control; outline: as §1
T2 sequence (whole entry): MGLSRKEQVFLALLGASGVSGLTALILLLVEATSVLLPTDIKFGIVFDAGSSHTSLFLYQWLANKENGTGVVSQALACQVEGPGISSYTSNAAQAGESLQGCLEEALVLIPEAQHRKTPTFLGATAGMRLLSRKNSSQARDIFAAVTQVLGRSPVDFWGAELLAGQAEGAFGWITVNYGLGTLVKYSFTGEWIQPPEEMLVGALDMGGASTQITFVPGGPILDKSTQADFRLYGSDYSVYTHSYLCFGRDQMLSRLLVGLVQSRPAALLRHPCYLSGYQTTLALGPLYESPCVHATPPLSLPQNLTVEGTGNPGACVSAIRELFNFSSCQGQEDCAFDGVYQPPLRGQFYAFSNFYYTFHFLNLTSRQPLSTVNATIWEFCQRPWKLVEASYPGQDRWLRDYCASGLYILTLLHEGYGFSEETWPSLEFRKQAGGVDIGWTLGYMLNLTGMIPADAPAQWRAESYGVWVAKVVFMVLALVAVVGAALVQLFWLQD

[3] = Drug level treated with UTP 5'-O-Palpha,alpha-dithiophosphate at 2 mM at pH 1.7 at room temperature after 23 days by 31P NMR method; assay type: physicochemical; details: pH 1.7, 552 h, 2000 µM
[4] = Drug level treated with UTP 5'-O-Palpha,alpha-dithiophosphate at 2 mM at pH 11.7 at room temperature after 25 days by 31P NMR method; assay type: physicochemical; details: pH 11.7, 600 h, 2000 µM

O=c1ccn([C@@H]2O[C@H](COP(=S)(S)OP(=O)(O)OP(=O)(O)O)[C@@H](O)[C@H]2O)c(=O)[nH]1 (some centres undefined)
Activity [1]: 7 to 27% | Activity [2]: 7 to 27%

O=c1ccn([C@@H]2O[C@H](COP(=S)(S)OP(=O)(O)O)[C@@H](O)[C@H]2O)c(=O)[nH]1 (some centres undefined)
Drug metabolism [3]: Metabolite_Detected | Drug metabolism [4]: Metabolite_Detected
